Test [1] has as its target Epidermal growth factor receptor (Homo sapiens) (UniProt P00533). Kind of test: Inhibition of recombinant human EGFR (696 to end residues) assessed as residual activity at 1 uM using poly(Glu, Tyr) 4:1 as substrate incubated for 40 mins by [gamma-33P]-ATP scintillation counting based radiometry assay relative to control.
For test [2], the target named is Vascular endothelial growth factor receptor 1 (Homo sapiens) (UniProt P17948). The test can be described thus: Inhibition of recombinant human FLT1 (783 to end residues) assessed as residual activity at 1 uM using KKKSPGEYVNIEFG as substrate incubated for 40 mins by [gamma-33P]-ATP scintillation counting based radiometry assay relative to control.
Test [3] has as its target Receptor tyrosine-protein kinase erbB-2 (Homo sapiens) (UniProt P04626). The test can be described thus: Inhibition of recombinant human HER2 (676 to end residues) assessed as residual activity at 1 uM using poly(Glu, Tyr) 4:1 as substrate incubated for 40 mins by [gamma-33P]-ATP scintillation counting based radiometry assay relative to control.
Test [4] deals with Vascular endothelial growth factor receptor 2 (Homo sapiens) (UniProt P35968). Kind of test: Inhibition of recombinant human KDR (790 to end residues) assessed as residual activity at 1 uM using myelin basic protein as substrate incubated for 40 mins by [gamma-33P]-ATP scintillation counting based radiometry assay relative to control.
In test [5] the target is T1, Serine/threonine-protein kinase TNNI3K (Homo sapiens) (UniProt Q59H18).
T1 sequence (whole entry): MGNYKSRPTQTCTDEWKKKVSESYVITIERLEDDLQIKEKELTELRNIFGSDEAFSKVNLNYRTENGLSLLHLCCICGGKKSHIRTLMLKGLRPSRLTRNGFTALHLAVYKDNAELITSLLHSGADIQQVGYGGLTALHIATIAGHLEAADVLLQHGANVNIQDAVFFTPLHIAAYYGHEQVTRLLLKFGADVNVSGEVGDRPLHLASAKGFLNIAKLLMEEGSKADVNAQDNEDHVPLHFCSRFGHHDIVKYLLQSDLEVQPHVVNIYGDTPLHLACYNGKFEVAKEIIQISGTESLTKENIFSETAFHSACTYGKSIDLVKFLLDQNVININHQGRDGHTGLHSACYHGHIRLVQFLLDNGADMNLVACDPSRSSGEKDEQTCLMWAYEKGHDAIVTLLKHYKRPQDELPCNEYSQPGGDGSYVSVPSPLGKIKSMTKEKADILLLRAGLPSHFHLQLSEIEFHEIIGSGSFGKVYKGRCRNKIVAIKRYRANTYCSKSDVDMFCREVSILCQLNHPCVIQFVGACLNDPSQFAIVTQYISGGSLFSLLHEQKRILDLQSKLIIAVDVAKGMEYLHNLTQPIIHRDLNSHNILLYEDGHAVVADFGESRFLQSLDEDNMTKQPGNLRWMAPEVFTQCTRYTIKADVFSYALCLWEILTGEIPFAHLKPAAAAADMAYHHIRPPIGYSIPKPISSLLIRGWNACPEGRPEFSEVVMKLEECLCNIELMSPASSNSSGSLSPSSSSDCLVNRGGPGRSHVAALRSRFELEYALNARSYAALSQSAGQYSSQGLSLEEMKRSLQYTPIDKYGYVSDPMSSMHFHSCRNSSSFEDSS
Kind of test: Inhibition of TNNI3K (unknown origin) assessed as residual activity at 1 uM using biotinylated CTnI as substrate by HTRF analysis relative to control. In outline:
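TNNI3K was assayed by HTRF using a GST-tagged TNNI3K kinase domain and a biotinylated cardiac troponin I substrate peptide, followed by the two HTRF detection reagents. Compounds were screened at 1.0 µM, then IC50s were determined.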
A general note: TR-FRET usually uses a lanthanide donor and a delayed reading to cut background.

Vascular endothelial growth factor receptor 2 (Homo sapiens), sequence (P35968 whole entry): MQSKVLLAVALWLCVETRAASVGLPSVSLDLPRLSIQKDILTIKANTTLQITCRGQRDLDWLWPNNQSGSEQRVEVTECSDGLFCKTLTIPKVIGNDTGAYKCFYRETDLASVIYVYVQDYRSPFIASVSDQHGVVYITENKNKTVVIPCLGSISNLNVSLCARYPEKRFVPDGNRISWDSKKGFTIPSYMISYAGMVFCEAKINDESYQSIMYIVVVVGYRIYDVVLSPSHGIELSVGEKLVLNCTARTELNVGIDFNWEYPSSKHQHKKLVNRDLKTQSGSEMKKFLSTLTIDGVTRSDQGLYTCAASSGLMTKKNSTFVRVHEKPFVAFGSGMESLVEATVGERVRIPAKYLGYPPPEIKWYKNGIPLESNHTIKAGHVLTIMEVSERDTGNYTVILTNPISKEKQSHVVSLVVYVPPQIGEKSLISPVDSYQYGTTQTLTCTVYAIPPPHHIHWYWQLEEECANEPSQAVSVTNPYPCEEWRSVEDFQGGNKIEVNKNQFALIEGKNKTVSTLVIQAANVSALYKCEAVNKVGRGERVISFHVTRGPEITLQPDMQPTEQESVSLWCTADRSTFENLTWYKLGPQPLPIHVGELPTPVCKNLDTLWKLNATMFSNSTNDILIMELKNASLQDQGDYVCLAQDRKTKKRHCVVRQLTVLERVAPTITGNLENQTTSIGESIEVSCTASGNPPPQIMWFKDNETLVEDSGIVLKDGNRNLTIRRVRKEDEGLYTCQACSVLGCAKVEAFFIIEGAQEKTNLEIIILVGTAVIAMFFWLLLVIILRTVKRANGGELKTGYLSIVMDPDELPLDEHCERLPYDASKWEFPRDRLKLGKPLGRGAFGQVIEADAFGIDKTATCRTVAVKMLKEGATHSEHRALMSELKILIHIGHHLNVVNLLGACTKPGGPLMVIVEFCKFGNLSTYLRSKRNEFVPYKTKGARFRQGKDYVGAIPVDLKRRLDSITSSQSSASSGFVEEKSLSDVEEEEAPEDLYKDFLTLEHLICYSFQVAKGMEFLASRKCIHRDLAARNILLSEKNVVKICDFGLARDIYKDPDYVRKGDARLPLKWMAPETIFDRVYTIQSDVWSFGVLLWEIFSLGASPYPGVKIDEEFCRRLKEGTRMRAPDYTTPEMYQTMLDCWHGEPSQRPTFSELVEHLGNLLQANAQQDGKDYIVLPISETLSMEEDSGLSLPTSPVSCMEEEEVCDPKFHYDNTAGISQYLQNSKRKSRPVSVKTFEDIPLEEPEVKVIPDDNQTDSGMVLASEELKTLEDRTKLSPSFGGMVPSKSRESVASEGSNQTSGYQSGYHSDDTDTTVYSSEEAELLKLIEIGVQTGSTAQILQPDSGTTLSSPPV
Vascular endothelial growth factor receptor 1 (Homo sapiens), sequence (P17948 whole entry): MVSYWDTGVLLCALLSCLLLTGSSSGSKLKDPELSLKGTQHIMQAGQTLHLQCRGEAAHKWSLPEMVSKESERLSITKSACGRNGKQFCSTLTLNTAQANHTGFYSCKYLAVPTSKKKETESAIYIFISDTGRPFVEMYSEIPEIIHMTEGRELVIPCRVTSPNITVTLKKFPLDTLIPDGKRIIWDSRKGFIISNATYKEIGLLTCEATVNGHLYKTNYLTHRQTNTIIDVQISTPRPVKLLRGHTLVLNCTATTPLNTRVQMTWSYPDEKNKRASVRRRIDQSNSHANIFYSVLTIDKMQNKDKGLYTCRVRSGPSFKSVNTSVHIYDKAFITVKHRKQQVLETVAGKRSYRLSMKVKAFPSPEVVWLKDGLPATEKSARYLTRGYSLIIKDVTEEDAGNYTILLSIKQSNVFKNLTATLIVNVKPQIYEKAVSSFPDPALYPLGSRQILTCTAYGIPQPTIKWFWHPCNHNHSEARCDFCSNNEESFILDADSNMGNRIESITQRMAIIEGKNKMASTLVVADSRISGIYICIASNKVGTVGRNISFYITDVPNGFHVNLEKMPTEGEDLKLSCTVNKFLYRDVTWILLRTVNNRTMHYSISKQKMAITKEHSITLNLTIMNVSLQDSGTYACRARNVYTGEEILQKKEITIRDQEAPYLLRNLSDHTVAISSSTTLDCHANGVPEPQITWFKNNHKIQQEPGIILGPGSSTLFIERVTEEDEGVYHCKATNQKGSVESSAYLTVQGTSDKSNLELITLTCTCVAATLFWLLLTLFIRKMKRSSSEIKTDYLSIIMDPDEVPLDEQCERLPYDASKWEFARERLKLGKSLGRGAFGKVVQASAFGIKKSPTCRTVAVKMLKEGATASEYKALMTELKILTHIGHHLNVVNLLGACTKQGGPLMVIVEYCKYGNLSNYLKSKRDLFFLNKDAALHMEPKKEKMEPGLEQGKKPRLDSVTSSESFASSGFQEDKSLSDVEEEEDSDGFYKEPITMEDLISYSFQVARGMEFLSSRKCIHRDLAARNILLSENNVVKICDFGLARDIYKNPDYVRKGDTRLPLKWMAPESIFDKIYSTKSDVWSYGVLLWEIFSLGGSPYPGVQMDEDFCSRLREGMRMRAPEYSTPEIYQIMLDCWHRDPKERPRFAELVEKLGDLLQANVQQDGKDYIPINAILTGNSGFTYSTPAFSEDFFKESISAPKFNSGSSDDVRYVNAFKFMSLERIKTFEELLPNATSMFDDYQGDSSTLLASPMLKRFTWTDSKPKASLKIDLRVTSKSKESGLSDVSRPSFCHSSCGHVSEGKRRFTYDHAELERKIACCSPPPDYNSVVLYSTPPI
Receptor tyrosine-protein kinase erbB-2 (Homo sapiens), sequence (P04626 whole entry): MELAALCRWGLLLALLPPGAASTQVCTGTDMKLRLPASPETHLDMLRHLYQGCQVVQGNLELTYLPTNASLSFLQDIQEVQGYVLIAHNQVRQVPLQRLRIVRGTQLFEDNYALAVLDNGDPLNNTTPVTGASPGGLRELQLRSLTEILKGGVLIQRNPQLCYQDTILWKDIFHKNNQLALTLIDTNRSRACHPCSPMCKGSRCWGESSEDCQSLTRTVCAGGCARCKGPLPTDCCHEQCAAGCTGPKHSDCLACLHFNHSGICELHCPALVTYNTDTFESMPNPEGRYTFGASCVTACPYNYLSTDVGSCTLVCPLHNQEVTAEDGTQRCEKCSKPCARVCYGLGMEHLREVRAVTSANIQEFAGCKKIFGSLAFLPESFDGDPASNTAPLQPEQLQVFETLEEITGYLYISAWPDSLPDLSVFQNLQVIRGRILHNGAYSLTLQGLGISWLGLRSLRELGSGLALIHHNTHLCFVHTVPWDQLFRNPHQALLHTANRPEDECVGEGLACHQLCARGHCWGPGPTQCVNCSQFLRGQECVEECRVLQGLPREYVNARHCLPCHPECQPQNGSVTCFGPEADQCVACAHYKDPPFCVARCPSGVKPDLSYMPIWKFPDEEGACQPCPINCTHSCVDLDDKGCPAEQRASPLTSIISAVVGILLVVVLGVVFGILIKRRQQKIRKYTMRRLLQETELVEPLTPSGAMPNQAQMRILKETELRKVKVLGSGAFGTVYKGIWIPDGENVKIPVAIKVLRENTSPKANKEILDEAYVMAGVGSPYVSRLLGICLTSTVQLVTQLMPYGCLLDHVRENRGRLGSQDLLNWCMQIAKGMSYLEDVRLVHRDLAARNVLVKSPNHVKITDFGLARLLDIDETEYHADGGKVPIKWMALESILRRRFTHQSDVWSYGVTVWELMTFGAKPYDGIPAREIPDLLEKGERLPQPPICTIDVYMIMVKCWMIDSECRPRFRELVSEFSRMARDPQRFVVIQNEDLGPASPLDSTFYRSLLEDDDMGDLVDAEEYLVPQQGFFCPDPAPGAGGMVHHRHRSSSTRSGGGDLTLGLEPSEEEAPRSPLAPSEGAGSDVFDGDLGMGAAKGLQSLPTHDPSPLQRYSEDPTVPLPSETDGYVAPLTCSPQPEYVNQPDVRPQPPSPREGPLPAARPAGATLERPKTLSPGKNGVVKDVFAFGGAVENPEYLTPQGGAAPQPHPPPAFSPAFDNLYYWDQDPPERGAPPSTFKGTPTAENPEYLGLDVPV

`CN1CCc2c(sc3ncnc(Nc4ccc(N(C)C)c(NC(=O)c5ccccn5)c4)c23)C1`: the Activity in test [1] is 100%; in test [2], 94%; in test [3], 103%; in test [4], 89%; in test [5], 55%.

In the case of `CN(C)c1ccc(Nc2ncnc3sc4c(c23)CCN(C(=O)c2cccnc2)C4)cc1NC(=O)c1cccs1`, the Activity in test [1] is 94%; in test [2] it was 81%; in test [3] it was 93%; in test [4], 69%; in test [5], 45%.

`CCC(=O)Nc1cc(Nc2ncnc3sc4c(c23)CCN(c2ncccn2)C4)ccc1N(C)C`: the Activity in test [1] was 102%; in test [2], 106%; in test [3], 99%; in test [4], 80%; in test [5], 59%.

On to `CCC(=O)Nc1cc(Nc2ncnc3sc4c(c23)CCN(Cc2ccccc2)C4)ccc1N(C)C`, for which the Activity in test [1] was 91%; in test [2], 106%; in test [3], 94%; in test [4] it was 85%; in test [5], 48%.

`CN(C)c1ccc(Nc2ncnc3sc4c(c23)CCN(C(=O)c2cnccn2)C4)cc1NC(=O)c1cccs1`: the Activity in test [1] turned out to be 80%; in test [2] it was 98%; in test [3], 113%; in test [4], 80%; in test [5] it was 44%.

`CN(C)c1ccc(Nc2ncnc3sc4c(c23)CCNC4)cc1NC(=O)c1cccnc1`: the Activity in test [1] is 108%; in test [2], 104%; in test [3], 107%; in test [4], 90%; in test [5], 45%.

Take `Cc1ccc(C(=O)Nc2cc(Nc3ncnc4sc5c(c34)CCN(C)C5)ccc2N(C)C)cc1`: the Activity in test [1] worked out at 108%; in test [2], 97%; in test [3], 92%; in test [4] it was 83%; in test [5], 71%.

Regarding `CN(C)c1ccc(Nc2ncnc3sc4c(c23)CCN(C(=O)c2ccncc2)C4)cc1NC(=O)c1cccs1`, the Activity in test [1] was 85%; in test [2], 85%; in test [3], 110%; in test [4] it was 82%; in test [5] it was 36%.

As to `CCC(=O)Nc1cc(Nc2ncnc3sc4c(c23)CCNC4)ccc1N(C)C`, the Activity in test [1] was 97%; in test [2] it was 107%; in test [3], 102%; in test [4], 92%; in test [5], 46%.

As to `CN1CCc2c(sc3ncnc(Nc4ccc(N(C)C)c(NC(=O)c5ccncc5)c4)c23)C1`, the Activity turned out to be 105% in test [1]; 105% in test [2]; 97% in test [3]; 84% in test [4]; 46% in test [5].

For `CN1CCc2c(sc3ncnc(Nc4ccc(N(C)C)c(NC(=O)c5cccs5)c4)c23)C1`, the Activity in test [1] is 104%; in test [2] it was 108%; in test [3], 103%; in test [4], 89%; in test [5] it was 40%.

Take `CN(C)c1ccc(Nc2ncnc3sc4c(c23)CCN(C(=O)c2ccccn2)C4)cc1NC(=O)c1cccs1`: the Activity in test [1] turned out to be 99%; in test [2], 87%; in test [3], 99%; in test [4] it was 73%; in test [5] it was 40%.

With `CN(C)c1ccc(Nc2ncnc3sc4c(c23)CCNC4)cc1NC(=O)c1ccccn1`, the Activity was determined as 103% in test [1]; 96% in test [2]; 98% in test [3]; 95% in test [4]; 42% in test [5].

Turning to `CN(C)c1ccc(Nc2ncnc3sc4c(c23)CCN(C(=O)c2cnccn2)C4)cc1NC(=O)c1ccco1`, the Activity in test [1] worked out at 89%; in test [2] it was 98%; in test [3], 96%; in test [4] it was 90%; in test [5], 43%.

Source of the values: ChEMBL document CHEMBL4765301, “Discovery of novel TNNI3K inhibitor suppresses pyroptosis and apoptosis in murine myocardial infarction injury” (Eur J Med Chem, 2020).
